Laboratory results published in ChEMBL document CHEMBL5532745, “Enzymatic Synthesis of Austroeupatol Esters with Enhanced Antiprotozoal Activity” (ACS Med Chem Lett, 2024).

test system: Leishmania infantum; assay: Antiprotozoal activity against Leishmania infantum MHOM/BR/2002/LPC-RPV promastigotes assessed as growth inhibition at 25 uM incubated for 5 days relative to control; format: functional; settings: 120 h, time 5 day, read-out: GI

With C=C1CC[C@@H]2[C@H](COC(=O)CCc3c[nH]c4ccccc34)[C@H](O)[C@H](O)C[C@@]2(C)[C@@H]1CCc1ccoc1 as the compound, how does the inhibition of growth at 25 µM read?
Its inhibition of growth at 25 µM is 91.5%.

Which inhibition of growth at 25 µM does the source give for C=C1CC[C@@H]2[C@H](COC(=O)CCCCCCCCCCC)[C@H](OC(=O)CCCCCCCCCCC)[C@H](O)C[C@@]2(C)[C@@H]1CCc1ccoc1 here?
Its inhibition of growth at 25 µM is 2.4%.

Which inhibition of growth at 25 µM does the source give for C=C1CC[C@@H]2[C@H](COC(=O)CCCC[C@@H]3CCSS3)[C@H](O)[C@H](O)C[C@@]2(C)[C@@H]1CCc1ccoc1 here?
The inhibition of growth at 25 µM was 47.7%.

For C=C1CC[C@@H]2[C@H](CO)[C@H](O)[C@H](O)C[C@@]2(C)[C@@H]1CCc1ccoc1, which inhibition of growth at 25 µM is on record?
Its inhibition of growth at 25 µM is 0%.

With C=C1CC[C@@H]2[C@H](COC(C)=O)[C@H](O)[C@H](O)C[C@@]2(C)[C@@H]1CCc1ccoc1 as the compound, how does the inhibition of growth at 25 µM read?
The inhibition of growth at 25 µM was 15.7%.

Which inhibition of growth at 25 µM does the source give for C=C1CC[C@@H]2[C@H](COC(=O)CCCCCCCCCCCCCCC)[C@H](O)[C@H](O)C[C@@]2(C)[C@@H]1CCc1ccoc1 here?
The inhibition of growth at 25 µM was 0%.

With C=C1CC[C@@H]2[C@H](COC(=O)CCCCCCCCCCC)[C@H](O)[C@H](O)C[C@@]2(C)[C@@H]1CCc1ccoc1 as the compound, how does the inhibition of growth at 25 µM read?
The inhibition of growth at 25 µM was 29.1%.

With C=C1CC[C@@H]2[C@H](COC(=O)CCCCCCCCCCCCCCC)[C@H](OC(=O)CCCCCCCCCCCCCCC)[C@H](O)C[C@@]2(C)[C@@H]1CCc1ccoc1 as the compound, how does the inhibition of growth at 25 µM read?
Its inhibition of growth at 25 µM is 0%.

Which inhibition of growth at 25 µM does the source give for C=C1CC[C@@H]2[C@H](COC(=O)CCCC)[C@H](O)[C@H](O)C[C@@]2(C)[C@@H]1CCc1ccoc1 here?
Its inhibition of growth at 25 µM is 94.1%.

For C=C1CC[C@@H]2[C@H](COC(=O)CCCCCCC)[C@H](OC(=O)CCCCCCC)[C@H](O)C[C@@]2(C)[C@@H]1CCc1ccoc1, which inhibition of growth at 25 µM is on record?
Its inhibition of growth at 25 µM is 16.4%.

Which inhibition of growth at 25 µM does the source give for C=C1CC[C@@H]2[C@H](COC(=O)CCCCCCC)[C@H](O)[C@H](O)C[C@@]2(C)[C@@H]1CCc1ccoc1 here?
Its inhibition of growth at 25 µM is 57.1%.

test system: Trypanosoma cruzi; assay: Antiprotozoal activity against Trypanosoma cruzi epimastigotes assessed as growth inhibition at 25 uM incubated for 5 days relative to control; format: functional; settings: 120 h, time 5 day, read-out: GI

Which inhibition of growth at 25 µM does the source give for C=C1CC[C@@H]2[C@H](COC(=O)CCc3c[nH]c4ccccc34)[C@H](O)[C@H](O)C[C@@]2(C)[C@@H]1CCc1ccoc1 here?
Its inhibition of growth at 25 µM is 64.3%.

For C=C1CC[C@@H]2[C@H](COC(=O)CCCCCCCCCCC)[C@H](OC(=O)CCCCCCCCCCC)[C@H](O)C[C@@]2(C)[C@@H]1CCc1ccoc1, which inhibition of growth at 25 µM is on record?
Its inhibition of growth at 25 µM is 46.8%.

With C=C1CC[C@@H]2[C@H](COC(=O)CCCC[C@@H]3CCSS3)[C@H](O)[C@H](O)C[C@@]2(C)[C@@H]1CCc1ccoc1 as the compound, how does the inhibition of growth at 25 µM read?
The inhibition of growth at 25 µM was 58.5%.

Which inhibition of growth at 25 µM does the source give for C=C1CC[C@@H]2[C@H](CO)[C@H](O)[C@H](O)C[C@@]2(C)[C@@H]1CCc1ccoc1 here?
Its inhibition of growth at 25 µM is 24.9%.

For C=C1CC[C@@H]2[C@H](COC(C)=O)[C@H](O)[C@H](O)C[C@@]2(C)[C@@H]1CCc1ccoc1, which inhibition of growth at 25 µM is on record?
Its inhibition of growth at 25 µM is 21.6%.

Which inhibition of growth at 25 µM does the source give for C=C1CC[C@@H]2[C@H](COC(=O)CCCCCCCCCCCCCCC)[C@H](O)[C@H](O)C[C@@]2(C)[C@@H]1CCc1ccoc1 here?
The inhibition of growth at 25 µM was 24.9%.

With C=C1CC[C@@H]2[C@H](COC(=O)CCCCCCCCCCC)[C@H](O)[C@H](O)C[C@@]2(C)[C@@H]1CCc1ccoc1 as the compound, how does the inhibition of growth at 25 µM read?
Its inhibition of growth at 25 µM is 69.7%.

With C=C1CC[C@@H]2[C@H](COC(=O)CCCCCCCCCCCCCCC)[C@H](OC(=O)CCCCCCCCCCCCCCC)[C@H](O)C[C@@]2(C)[C@@H]1CCc1ccoc1 as the compound, how does the inhibition of growth at 25 µM read?
Its inhibition of growth at 25 µM is 31.8%.

For C=C1CC[C@@H]2[C@H](COC(=O)CCCC)[C@H](O)[C@H](O)C[C@@]2(C)[C@@H]1CCc1ccoc1, which inhibition of growth at 25 µM is on record?
Its inhibition of growth at 25 µM is 93.5%.

With C=C1CC[C@@H]2[C@H](COC(=O)CCCCCCC)[C@H](OC(=O)CCCCCCC)[C@H](O)C[C@@]2(C)[C@@H]1CCc1ccoc1 as the compound, how does the inhibition of growth at 25 µM read?
The inhibition of growth at 25 µM was 27.4%.

For C=C1CC[C@@H]2[C@H](COC(=O)CCCCCCC)[C@H](O)[C@H](O)C[C@@]2(C)[C@@H]1CCc1ccoc1, which inhibition of growth at 25 µM is on record?
The inhibition of growth at 25 µM was 99.5%.

test system: Trypanosoma cruzi; assay: Antiprotozoal activity against Trypanosoma cruzi Tulahuen strain amastigotes expressing Escherichia coli beta-galactosidase cultured in Vero cells assessed as growth inhibition at 10 uM incubated for 5 days relative to control; format: functional; settings: 120 h, time 5 day, read-out: GI
Summary of the method: (§1)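 Vero cells infected with trypomastigotes carrying β-galactosidase; intracellular parasites exposed to compounds, growth inhibition read spectrophotometrically.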

For C=C1CC[C@@H]2[C@H](COC(=O)CCc3c[nH]c4ccccc34)[C@H](O)[C@H](O)C[C@@]2(C)[C@@H]1CCc1ccoc1, which inhibition of growth at 10 µM is on record?
The inhibition of growth at 10 µM was 98.7%.

For C=C1CC[C@@H]2[C@H](COC(=O)CCCCCCCCCCC)[C@H](OC(=O)CCCCCCCCCCC)[C@H](O)C[C@@]2(C)[C@@H]1CCc1ccoc1, which inhibition of growth at 10 µM is on record?
The inhibition of growth at 10 µM was 4.73%.

With C=C1CC[C@@H]2[C@H](COC(=O)CCCC[C@@H]3CCSS3)[C@H](O)[C@H](O)C[C@@]2(C)[C@@H]1CCc1ccoc1 as the compound, how does the inhibition of growth at 10 µM read?
Its inhibition of growth at 10 µM is 95.2%.

For C=C1CC[C@@H]2[C@H](CO)[C@H](O)[C@H](O)C[C@@]2(C)[C@@H]1CCc1ccoc1, which inhibition of growth at 10 µM is on record?
Its inhibition of growth at 10 µM is 28%.

Which inhibition of growth at 10 µM does the source give for C=C1CC[C@@H]2[C@H](COC(C)=O)[C@H](O)[C@H](O)C[C@@]2(C)[C@@H]1CCc1ccoc1 here?
The inhibition of growth at 10 µM was 22.7%.

For C=C1CC[C@@H]2[C@H](COC(=O)CCCCCCCCCCCCCCC)[C@H](O)[C@H](O)C[C@@]2(C)[C@@H]1CCc1ccoc1, which inhibition of growth at 10 µM is on record?
Its inhibition of growth at 10 µM is 2.98%.

Which inhibition of growth at 10 µM does the source give for C=C1CC[C@@H]2[C@H](COC(=O)CCCCCCCCCCC)[C@H](O)[C@H](O)C[C@@]2(C)[C@@H]1CCc1ccoc1 here?
Its inhibition of growth at 10 µM is 12.5%.

Which inhibition of growth at 10 µM does the source give for C=C1CC[C@@H]2[C@H](COC(=O)CCCCCCCCCCCCCCC)[C@H](OC(=O)CCCCCCCCCCCCCCC)[C@H](O)C[C@@]2(C)[C@@H]1CCc1ccoc1 here?
Its inhibition of growth at 10 µM is 2.06%.

Which inhibition of growth at 10 µM does the source give for C=C1CC[C@@H]2[C@H](COC(=O)CCCC)[C@H](O)[C@H](O)C[C@@]2(C)[C@@H]1CCc1ccoc1 here?
The inhibition of growth at 10 µM was 99.1%.

For C=C1CC[C@@H]2[C@H](COC(=O)CCCCCCC)[C@H](OC(=O)CCCCCCC)[C@H](O)C[C@@]2(C)[C@@H]1CCc1ccoc1, which inhibition of growth at 10 µM is on record?
Its inhibition of growth at 10 µM is 9.79%.

Which inhibition of growth at 10 µM does the source give for C=C1CC[C@@H]2[C@H](COC(=O)CCCCCCC)[C@H](O)[C@H](O)C[C@@]2(C)[C@@H]1CCc1ccoc1 here?
The inhibition of growth at 10 µM was 100%.

test system: Leishmania infantum; assay: Antiprotozoal activity against Leishmania infantum MHOM/BR/2002/LPC-RPV promastigotes assessed as growth inhibition at 25 uM incubated for 5 days; format: functional, organism-based; settings: not given

With MEGLUMINE ANTIMONATE as the compound, how does the IC50 read?
Its IC50 is 20 µM.

test system: Trypanosoma cruzi; assay: Antiprotozoal activity against Trypanosoma cruzi Tulahuen strain amastigotes expressing Escherichia coli beta-galactosidase cultured in Vero cells assessed as growth inhibition incubated for 5 days; format: functional, organism-based; settings: 120 h; summary of the method: as §1

With C=C1CC[C@@H]2[C@H](COC(=O)CCc3c[nH]c4ccccc34)[C@H](O)[C@H](O)C[C@@]2(C)[C@@H]1CCc1ccoc1 as the compound, how does the IC50 read?
Its IC50 is 2260 nM.

Which IC50 does the source give for C=C1CC[C@@H]2[C@H](COC(=O)CCCC[C@@H]3CCSS3)[C@H](O)[C@H](O)C[C@@]2(C)[C@@H]1CCc1ccoc1 here?
The IC50 was 2060 nM.

For C=C1CC[C@@H]2[C@H](CO)[C@H](O)[C@H](O)C[C@@]2(C)[C@@H]1CCc1ccoc1, which IC50 is on record?
The IC50 was over 15000 nM.

With C=C1CC[C@@H]2[C@H](COC(=O)CCCC)[C@H](O)[C@H](O)C[C@@]2(C)[C@@H]1CCc1ccoc1 as the compound, how does the IC50 read?
The IC50 was 8500 nM.

With C=C1CC[C@@H]2[C@H](COC(=O)CCCCCCC)[C@H](O)[C@H](O)C[C@@]2(C)[C@@H]1CCc1ccoc1 as the compound, how does the IC50 read?
Its IC50 is 7030 nM.

For O=C(Cn1ccnc1[N+](=O)[O-])NCc1ccccc1 [BENZNIDAZOLE], which IC50 is on record?
The IC50 was 940 nM.

test system: not listed separately; assay: Cytotoxicity against African green monkey Vero cells incubated for 48 hrs by MTT assay; format: toxicity, cell-based; settings: chlorocebus sabaeus
Summary of the method: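 Uninfected Vero cells exposed to compounds; viability read by MTT assay to estimate cytotoxicity for selectivity assessment.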

With C=C1CC[C@@H]2[C@H](COC(=O)CCc3c[nH]c4ccccc34)[C@H](O)[C@H](O)C[C@@]2(C)[C@@H]1CCc1ccoc1 as the compound, how does the CC50 at 48 h read?
The CC50 at 48 h was under 10 µM.

Which CC50 at 48 h does the source give for C=C1CC[C@@H]2[C@H](COC(=O)CCCC[C@@H]3CCSS3)[C@H](O)[C@H](O)C[C@@]2(C)[C@@H]1CCc1ccoc1 here?
The CC50 at 48 h was under 10 µM.

Which CC50 at 48 h does the source give for C=C1CC[C@@H]2[C@H](CO)[C@H](O)[C@H](O)C[C@@]2(C)[C@@H]1CCc1ccoc1 here?
The CC50 at 48 h was 85.4 µM.

With C=C1CC[C@@H]2[C@H](COC(=O)CCCC)[C@H](O)[C@H](O)C[C@@]2(C)[C@@H]1CCc1ccoc1 as the compound, how does the CC50 at 48 h read?
Its CC50 at 48 h is 19.3 µM.

For C=C1CC[C@@H]2[C@H](COC(=O)CCCCCCC)[C@H](O)[C@H](O)C[C@@]2(C)[C@@H]1CCc1ccoc1, which CC50 at 48 h is on record?
Its CC50 at 48 h is 18.1 µM.

For O=C(Cn1ccnc1[N+](=O)[O-])NCc1ccccc1 [BENZNIDAZOLE], which CC50 at 48 h is on record?
Its CC50 at 48 h is over 384 µM.
